Series [1] concerns HUVEC. Nature of the series: cells. Format: cell-based. Conditions: Homo sapiens, 72 h, read-out: IC50 VEGF‐stimulated HUVEC proliferation.
In series [2] the target is T1, VEGFR2 (Homo sapiens, UniProt P35968). Nature of the series: Tyrosine kinase ELISA, VEGFR2. Format: biochemical. (In general: ELISA stands for enzyme-linked immunosorbent assay.)
Series [3] has as its target T2, c‐Kit (Homo sapiens, UniProt P10721). Nature of the series: Tyrosine kinase ELISA, c‐Kit. Format: biochemical.
For the next series, the target named is VEGFR1 (Homo sapiens, UniProt P17948). Nature of the series: Tyrosine kinase ELISA, VEGFR1. Format: biochemical.
The next series concerns the target VEGFR3 (Homo sapiens, UniProt P35916). Put plainly: Tyrosine kinase ELISA, VEGFR3. Format: biochemical.
Another series concerns the target c‐Met (Homo sapiens, UniProt P08581). Put plainly: Tyrosine kinase ELISA, c‐Met. Format: biochemical.
The target of another series is c‐Src (Homo sapiens, UniProt P12931). Nature of the series: biochemical. Format: biochemical.
The target in series [4] is T3, HER2 (Homo sapiens, UniProt P04626). Nature of the series: Tyrosine kinase ELISA, HER2. Format: biochemical.
For the next series, the target named is EGFR (Homo sapiens, UniProt P00533). Nature of the series: biochemical. Format: biochemical.
The target of series [5] is T1, VEGFR2. Put plainly: VEGF‐stimulated VEGFR2 phosphorylation in HUVEC. The class given is cell-based.
Series [6] addresses T2, c‐Kit. Nature of the series: SCF‐1‐stimulated c‐Kit phosphorylation in Mo7e cells. As to conditions: SCF‐1 2.5 ng/mL. Format: cell-based.
Another series concerns the target PDGFRβ (Homo sapiens, UniProt P09619). Put plainly: PDGF‐BB‐stimulated PDGFRβ phosphorylation in U‐87MG cells. Format: cell-based. As to conditions: PDGF‐BB 10 ng/mL.
For series [7], the target named is T3, HER2. Nature of the series: Constitutive HER2 signaling in BT‐474 cells. The class given is cell-based. Conditions: even at 1000 nmol/L.
Series [8] has as its system HUVEC. Put plainly: FBS‐stimulated HUVEC proliferation. Format: cell-based. As to conditions: Homo sapiens, 72 h, read-out: IC50 FBS‐stimulated HUVEC proliferation. The gist of the method:
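HUVEC were isolated from umbilical cord veins and maintained in M199 with 20% FBS plus endothelial cell growth supplement. Cells were exposed to serial drug dilutions with 20% FBS for 72 h. Viability was measured by sulforhodamine B, and IC50 was obtained by curve fitting. Values are mean ± SD of 3 independent experiments.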

For the next series, the system named is panel of tumor cells. Nature of the series: FBS‐stimulated tumor cell proliferation. Format: cell-based, human. The method in brief:
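Tumor lines were grown in 10% FBS and treated with serial drug dilutions for 72 h, with sulforhodamine B readout. IC50 was obtained by curve fitting (mean ± SD, 3 independent experiments).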

Series [9] relates to HUVEC. Nature of the series: cells. Format: cell-based. Conditions: Homo sapiens, 8 h, read-out: IC50 HUVEC migration in response to VEGF.
Series [10] relates to HUVEC. Put plainly: HUVEC tube‐formation assay on Matrigel. The class given is cell-based, human. As to conditions: 100 nmol/L, 20% FBS, 6 h. The method in brief: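 Matrigel was set at 37°C for 30 min. HUVEC (1 × 10^5/mL) in M199 with 20% FBS and drug were then plated onto it. After 6 h, capillary tube formation was imaged at high magnification.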
The test system of a further series is rat aortic rings. Put plainly: Rat aortic ring assay. Format: cell-based. As to conditions: 100 nmol/L, VEGF 50 ng/mL, 7 days. The gist of the method:
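Thoracic aortas from 6-week-old male Sprague-Dawley rats were cut into 1-mm rings, embedded in Matrigel and held 1 h at 37°C. M199 containing VEGF-A (50 ng/mL) plus drug was added. After 7 days, sprouting microvessels were counted in 5 random fields.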

The subject of another series is SW620 tumor xenografts. Nature of the series: SW620 tumor xenograft in nude mice. Format: in vivo. The gist of the method:
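Female Balb/cA-nude mice, 5–6 weeks old, received cells subcutaneously in the left axilla and were randomized at 100–200 mm3 tumor volume. Dosing was oral, daily for 18 d (vehicle n = 12, treated n = 6). Tumor volume, calculated as (length × width²)/2, and bodyweight were measured twice weekly. TGI was calculated from treatment start against vehicle. Data are mean ± SEM; Student's t test.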

The test system of series [11] is CD31‐positive microvessels in SW620 tumor xenografts. Nature of the series: CD31 immunohistochemistry, microvessel density in SW620 xenograft tumors. Format: in vivo, nude mice. The method in brief:
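Nude mice (female Balb/cA-nude) bearing subcutaneous SW620 xenografts were dosed orally once daily for 14 days. Tumors were formalin-fixed and paraffin-embedded, and sections were stained for the endothelial marker CD31 with a rabbit anti-mouse antibody and an S-P immunodetection kit. Vessel density was derived from CD31 staining.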

The conditions of series [12]: once‐daily dose of 12 mg; cited from earlier work.

SMILES strings stand for the structures.

T1 sequence (P35968 20-1356): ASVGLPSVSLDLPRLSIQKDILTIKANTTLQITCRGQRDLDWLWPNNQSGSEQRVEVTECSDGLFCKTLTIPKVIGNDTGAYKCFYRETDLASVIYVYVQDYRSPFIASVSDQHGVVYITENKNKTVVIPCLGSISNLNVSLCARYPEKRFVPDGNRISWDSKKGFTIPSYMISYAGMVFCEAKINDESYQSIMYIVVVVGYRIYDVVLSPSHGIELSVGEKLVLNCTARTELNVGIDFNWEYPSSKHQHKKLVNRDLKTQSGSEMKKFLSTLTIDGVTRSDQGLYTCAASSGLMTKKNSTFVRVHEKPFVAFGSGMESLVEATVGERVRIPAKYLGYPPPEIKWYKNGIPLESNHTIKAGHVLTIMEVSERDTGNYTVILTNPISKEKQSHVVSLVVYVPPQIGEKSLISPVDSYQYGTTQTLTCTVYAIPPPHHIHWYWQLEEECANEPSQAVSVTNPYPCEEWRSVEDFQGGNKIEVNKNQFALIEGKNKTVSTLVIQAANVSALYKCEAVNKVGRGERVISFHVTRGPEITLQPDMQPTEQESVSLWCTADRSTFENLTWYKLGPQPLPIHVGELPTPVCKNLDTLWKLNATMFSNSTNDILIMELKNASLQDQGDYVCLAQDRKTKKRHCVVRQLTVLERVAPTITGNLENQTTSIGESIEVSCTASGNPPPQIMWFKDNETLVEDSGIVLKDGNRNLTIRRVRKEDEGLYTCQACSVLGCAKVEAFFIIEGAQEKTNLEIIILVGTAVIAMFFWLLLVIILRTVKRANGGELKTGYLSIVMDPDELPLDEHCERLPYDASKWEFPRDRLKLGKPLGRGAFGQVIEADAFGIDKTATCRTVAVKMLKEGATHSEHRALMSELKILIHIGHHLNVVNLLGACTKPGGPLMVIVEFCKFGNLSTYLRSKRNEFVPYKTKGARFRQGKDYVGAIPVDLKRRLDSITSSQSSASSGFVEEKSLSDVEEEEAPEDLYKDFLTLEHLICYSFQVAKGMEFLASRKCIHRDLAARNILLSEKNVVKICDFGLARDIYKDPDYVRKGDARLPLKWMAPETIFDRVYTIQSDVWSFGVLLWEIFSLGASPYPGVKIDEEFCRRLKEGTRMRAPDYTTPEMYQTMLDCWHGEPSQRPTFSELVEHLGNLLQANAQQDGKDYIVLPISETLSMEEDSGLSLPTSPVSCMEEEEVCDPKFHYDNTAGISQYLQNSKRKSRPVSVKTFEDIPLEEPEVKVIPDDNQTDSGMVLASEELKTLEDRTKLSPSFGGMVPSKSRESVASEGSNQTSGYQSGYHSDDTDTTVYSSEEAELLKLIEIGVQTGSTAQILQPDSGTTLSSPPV
T3 sequence (P04626 23-1255): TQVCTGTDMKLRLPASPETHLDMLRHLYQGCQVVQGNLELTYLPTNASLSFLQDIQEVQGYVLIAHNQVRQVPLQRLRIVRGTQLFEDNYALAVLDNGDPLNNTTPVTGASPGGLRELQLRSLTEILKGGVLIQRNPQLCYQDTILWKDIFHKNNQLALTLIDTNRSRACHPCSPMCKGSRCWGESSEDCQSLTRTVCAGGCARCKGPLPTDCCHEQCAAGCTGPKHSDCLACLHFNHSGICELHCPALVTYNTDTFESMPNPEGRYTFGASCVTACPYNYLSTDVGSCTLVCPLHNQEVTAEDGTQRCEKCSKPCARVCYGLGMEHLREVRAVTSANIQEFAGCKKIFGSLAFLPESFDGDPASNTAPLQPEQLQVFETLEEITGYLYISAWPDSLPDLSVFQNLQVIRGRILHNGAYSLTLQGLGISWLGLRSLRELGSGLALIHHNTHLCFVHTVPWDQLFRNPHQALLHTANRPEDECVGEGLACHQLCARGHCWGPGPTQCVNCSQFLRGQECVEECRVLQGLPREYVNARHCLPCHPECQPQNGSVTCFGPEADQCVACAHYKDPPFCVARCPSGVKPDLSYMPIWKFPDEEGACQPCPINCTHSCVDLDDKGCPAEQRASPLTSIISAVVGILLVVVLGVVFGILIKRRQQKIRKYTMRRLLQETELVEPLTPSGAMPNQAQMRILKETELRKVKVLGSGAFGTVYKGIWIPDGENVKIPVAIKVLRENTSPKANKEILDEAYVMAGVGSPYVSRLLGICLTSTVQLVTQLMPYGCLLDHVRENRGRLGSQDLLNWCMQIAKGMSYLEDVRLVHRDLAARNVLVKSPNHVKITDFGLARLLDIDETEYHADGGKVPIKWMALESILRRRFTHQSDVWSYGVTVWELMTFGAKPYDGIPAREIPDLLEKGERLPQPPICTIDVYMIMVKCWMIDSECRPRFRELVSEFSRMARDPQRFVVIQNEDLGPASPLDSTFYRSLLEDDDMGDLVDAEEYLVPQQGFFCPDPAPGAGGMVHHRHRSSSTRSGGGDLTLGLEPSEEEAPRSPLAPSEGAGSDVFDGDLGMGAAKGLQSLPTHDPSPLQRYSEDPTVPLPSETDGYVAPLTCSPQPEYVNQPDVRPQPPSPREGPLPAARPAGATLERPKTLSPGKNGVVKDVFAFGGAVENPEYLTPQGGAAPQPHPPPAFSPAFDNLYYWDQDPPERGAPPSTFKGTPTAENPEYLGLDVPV
Sequence of c‐Met (P08581 25-1390): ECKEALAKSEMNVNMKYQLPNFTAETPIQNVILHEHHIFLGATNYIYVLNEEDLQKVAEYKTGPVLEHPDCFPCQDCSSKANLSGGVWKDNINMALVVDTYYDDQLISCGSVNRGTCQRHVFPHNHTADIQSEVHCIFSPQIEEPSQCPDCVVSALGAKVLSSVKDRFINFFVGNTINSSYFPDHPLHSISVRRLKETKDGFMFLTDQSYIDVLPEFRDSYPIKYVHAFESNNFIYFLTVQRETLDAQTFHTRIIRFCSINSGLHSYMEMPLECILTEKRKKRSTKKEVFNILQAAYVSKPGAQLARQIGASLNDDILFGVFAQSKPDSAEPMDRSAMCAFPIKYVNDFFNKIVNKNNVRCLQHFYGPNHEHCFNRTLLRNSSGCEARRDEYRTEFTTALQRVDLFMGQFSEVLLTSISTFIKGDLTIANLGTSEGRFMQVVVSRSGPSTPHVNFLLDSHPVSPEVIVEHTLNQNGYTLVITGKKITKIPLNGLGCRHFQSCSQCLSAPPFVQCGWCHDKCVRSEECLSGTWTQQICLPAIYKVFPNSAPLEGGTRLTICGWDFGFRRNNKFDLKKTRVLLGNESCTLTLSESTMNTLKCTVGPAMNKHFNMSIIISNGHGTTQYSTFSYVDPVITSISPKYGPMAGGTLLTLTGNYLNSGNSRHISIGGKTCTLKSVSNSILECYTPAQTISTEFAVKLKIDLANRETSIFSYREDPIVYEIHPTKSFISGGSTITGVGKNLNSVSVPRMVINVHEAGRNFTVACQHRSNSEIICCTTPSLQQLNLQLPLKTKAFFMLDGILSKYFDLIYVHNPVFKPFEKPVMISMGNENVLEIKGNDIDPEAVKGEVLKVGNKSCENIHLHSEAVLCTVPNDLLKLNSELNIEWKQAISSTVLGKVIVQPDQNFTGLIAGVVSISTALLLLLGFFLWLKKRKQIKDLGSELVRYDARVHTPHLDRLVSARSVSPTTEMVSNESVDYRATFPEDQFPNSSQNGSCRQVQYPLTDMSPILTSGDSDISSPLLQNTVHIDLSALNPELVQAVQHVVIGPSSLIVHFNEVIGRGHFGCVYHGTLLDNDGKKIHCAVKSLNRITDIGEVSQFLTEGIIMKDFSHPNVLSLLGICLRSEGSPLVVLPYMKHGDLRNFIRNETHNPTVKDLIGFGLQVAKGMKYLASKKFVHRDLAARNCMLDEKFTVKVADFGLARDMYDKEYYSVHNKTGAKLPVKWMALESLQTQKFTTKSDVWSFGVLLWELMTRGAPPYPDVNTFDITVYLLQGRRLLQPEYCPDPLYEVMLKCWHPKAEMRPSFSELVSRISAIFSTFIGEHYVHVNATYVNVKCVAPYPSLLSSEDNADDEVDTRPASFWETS
T2 sequence (P10721 26-976): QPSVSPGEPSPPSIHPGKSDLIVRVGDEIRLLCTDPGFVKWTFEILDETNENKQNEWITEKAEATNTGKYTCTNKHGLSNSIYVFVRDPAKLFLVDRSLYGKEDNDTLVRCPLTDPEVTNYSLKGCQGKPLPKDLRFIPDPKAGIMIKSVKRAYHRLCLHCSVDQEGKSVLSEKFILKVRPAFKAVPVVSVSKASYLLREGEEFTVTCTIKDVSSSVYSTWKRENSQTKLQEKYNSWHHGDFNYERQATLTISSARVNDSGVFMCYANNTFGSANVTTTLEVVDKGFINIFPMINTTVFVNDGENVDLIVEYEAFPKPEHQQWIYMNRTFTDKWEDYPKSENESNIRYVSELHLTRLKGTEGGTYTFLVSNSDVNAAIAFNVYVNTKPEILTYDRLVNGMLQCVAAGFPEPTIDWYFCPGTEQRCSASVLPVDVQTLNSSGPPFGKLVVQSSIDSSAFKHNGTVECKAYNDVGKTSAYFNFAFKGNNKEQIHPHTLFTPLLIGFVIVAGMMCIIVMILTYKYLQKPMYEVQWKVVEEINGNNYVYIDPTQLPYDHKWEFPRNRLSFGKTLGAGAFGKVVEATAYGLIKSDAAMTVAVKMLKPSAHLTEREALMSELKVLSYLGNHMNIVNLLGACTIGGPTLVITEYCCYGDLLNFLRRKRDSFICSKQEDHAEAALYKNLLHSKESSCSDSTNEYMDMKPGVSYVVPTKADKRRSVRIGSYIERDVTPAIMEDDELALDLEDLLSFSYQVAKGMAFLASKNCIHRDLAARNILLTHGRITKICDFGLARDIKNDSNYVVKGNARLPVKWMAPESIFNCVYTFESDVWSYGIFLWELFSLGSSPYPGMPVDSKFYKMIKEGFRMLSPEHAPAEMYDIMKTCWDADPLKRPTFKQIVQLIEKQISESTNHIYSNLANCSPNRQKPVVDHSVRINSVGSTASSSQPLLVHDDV

Consider `CNC(=O)c1cc(Oc2ccc(NC(=O)Nc3ccc(Cl)c(C(F)(F)F)c3)cc2)ccn1` [Sorafenib], for which the IC50 with HUVEC [1] is 195 nM.
As for `COc1cc2c(Oc3ccc4[nH]c(C)cc4c3F)ccnc2cc1OCC1(N)CC1.Cl.Cl` [Anlotinib, 1‐[[[4‐(4‐fluoro‐2‐methyl‐1H‐indol‐5‐yloxy)‐6‐methoxyquinolin‐7‐Yl]oxy]methyl]cyclopropanamine dihydrochloride], the “potency relative to sunitinib for inhibition of VEGF2/3” value at VEGFR2 [2] was determined as 20 fold. The IC50 at VEGFR2 [2] (IC50 VEGFR2 kinase, ELISA, recombinant tyrosine kinase, mean ± SD (n = 3)) was less than 1 nM; against c‐Kit [3], 14.8 ± 2.5 nM; against VEGFR1, 26.9 ± 7.7 nM; against VEGFR3, 0.7 ± 0.1 nM; on c‐Met, more than 2000 nM; on c‐Src it was more than 2000 nM. Moreover, the IC50 against HER2 [4] is more than 2000 nM; on EGFR, more than 2000 nM; in the series with HUVEC [1], 0.2 nM; with HUVEC [8], 2000 nM; in the series with panel of tumor cells (Homo sapiens, 72 h, read-out: IC50 FBS‐stimulated tumor cell proliferation) it was 3000 to 12500 nM; in the series on HUVEC [9], 0.1 nM. Further, the “effect on c‐Met kinase activity” value at c‐Met (at 2000 nmol/L) is listed as “little effect”. Besides, at c‐Src (at 2000 nmol/L), the “effect on c‐Src kinase activity” value is given as “little effect”. Moreover, the “effect on HER2 kinase activity” value at HER2 [4] (at 2000 nmol/L) was “little effect”. The “effect on EGFR kinase activity” value on EGFR (at 2000 nmol/L) was “little effect”. Besides, the “VEGF‐stimulated ERK1/2 phosphorylation” value on VEGFR2 [5] is given as “inhibited”. The “effect on VEGF‐stimulated VEGFR2 phosphorylation” value on VEGFR2 [5] (0.1 nmol/L) is “clear inhibitory effect”. The “IC50, VEGF‐stimulated intracellular phosphorylation of VEGFR2” value at VEGFR2 [5] ([…] treatment, VEGF 20 ng/mL 10 min) is recorded as “subnanomolar”. Further, the “SCF‐1‐stimulated phosphorylation of c‐Kit, AKT and ERK” value on c‐Kit [6] was “inhibited”. Further, the “PDGF‐BB‐stimulated phosphorylation of PDGFRβ, AKT and ERK” value on PDGFRβ is listed as “inhibited”. Moreover, on HER2 [7], the “constitutive HER2 signaling” value is reported as “nor the constitutive HER2 signaling in BT‐474 cells was affected”. Besides, the “tumor cell IC50 relative to IC50 for VEGF‐stimulated HUVEC proliferation” value with panel of tumor cells (greater than HUVEC value) is on record as “more than 10 000 fold”. Further, the HUVEC tube formation entry with HUVEC [10] was “few enclosed tubes were detected”. The “budding of the aortic ring” value in the series on rat aortic rings is listed as “near complete inhibition”. In addition, the “%TGI” value in the series with SW620 tumor xenografts (SW620 (colon), 3 mg/kg p.o. daily, 18 d, 3 mg/kg) turned out to be 83%. The “effect on bodyweight in mice” value in the series with SW620 tumor xenografts (SW620 xenograft, all groups, during the course of the experiment) was “little effect on bodyweight”. For the same molecule, the “inhibition rate of CD31‐positive microvessels (microvessel density)” value was found to be 48.9% in series [11] (0.75 mg/kg oral daily), 91.2% in series [11] (3 mg/kg oral daily) and 76.3% in series [11] ([…] oral daily). Moreover, in series [12], the “circulation time in clinical trials” value is “long circulation time”. The “toxicity in clinical trials” value in series [12] is listed as “manageable toxicity”.
`CCN(CC)CCNC(=O)c1c(C)[nH]c(/C=C2\C(=O)Nc3ccc(F)cc32)c1C` [Sunitinib, reference compound]: in the series with HUVEC [1], the IC50 came to 18.5 nM. Also, the “inhibition rate of CD31‐positive microvessels (microvessel density)” value in [11] (50 mg/kg oral daily) is 63.6%.

The values above are taken from PMC5891194 (Cancer Science, 2018).
